Experimental data taken from ChEMBL document CHEMBL1145465, “PhoU is a persistence switch involved in persister formation and tolerance to multiple antibiotics and stresses in Escherichia coli” (2007).

Legend:
Format in all cases: functional
Escherichia coli [1] = assay: Antibacterial activity against Escherichia coli K12 mutant JHU313 at 6 ug/ml after 48 hrs by disc diffusion method
Outline: (§1)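 Kirby-Bauer disc assay: log-phase LB culture was spread on LB agar for confluent growth. 7-mm nitrocellulose discs were soaked in antibiotic at the listed concentration and placed on the agar. After 48 h at 37°C, the diameter of the inhibition zone was measured in mm.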

Escherichia coli [2] = assay: Antibacterial activity against Escherichia coli K12 PhoU wild type W3110 assessed as cell count in log phase at 100 ug/ml after 3 days
Outline: (§2)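 Log-phase or stationary-phase cultures exposed to ampicillin 100 μg/ml in MOPS minimal medium (pH 5.0) at 37°C without shaking, for 5 h up to 10 days. Aliquots were taken at each time point, washed in saline and plated on LB plates for viable CFU/ml.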

Escherichia coli [3] = assay: Antibacterial activity against Escherichia coli K12 PhoU wild type W3110 assessed as cell count in stationary phase at 100 ug/ml after 5 days; outline: as §2
Escherichia coli [4] = assay: Antibacterial activity against Escherichia coli K12 containing deletion deltahipA mutant assessed as cell count in log phase at 100 ug/ml after 24 hrs
Outline: (§3)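 Deletion mutants were made by the Datsenko–Wanner method. Log-phase or stationary-phase cultures were exposed to ampicillin at 100 μg/ml. CFU/ml was determined at the start and after 5, 24 and 72 h of exposure.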

Escherichia coli [5] = assay: Antibacterial activity against Escherichia coli K12 PhoU wild type W3110 at 100 ug/ml after 48 hrs by disc diffusion method
Outline: (§4)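 Kirby-Bauer disc assay. Log-phase LB culture (10⁸ bacteria) was spread for confluent growth on LB agar. 7 mm nitrocellulose discs soaked in antibiotic at the listed concentrations were laid on the agar. Inhibition zone diameter (mm) was measured after 48 h at 37°C.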

Escherichia coli [6] = assay: Antibacterial activity against Escherichia coli K12 PhoU wild type W3110 at 25 ug/ml after 48 hrs by disc diffusion method
Outline: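 Kirby-Bauer disc assay. Log-phase LB broth culture (10⁸ bacteria) was spread on LB agar for confluent growth. 7 mm nitrocellulose discs soaked in antibiotic solution at the listed concentration were placed on the agar. Inhibition zone diameter (mm) was measured after 48 h at 37°C.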

Escherichia coli [7] = assay: Antibacterial activity against Escherichia coli K12 mutant JHU313 containing plasmid vector at 25 ug/ml after 48 hrs by disc diffusion method
Outline: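 Kirby-Bauer paper-disc assay: log-phase E. coli (10⁸ bacteria) grown in LB broth, spread on LB agar for confluent growth; 7 mm nitrocellulose discs soaked with antibiotic solution at the listed concentration (μg/ml) placed on surface; incubated 37°C for 48 h; diameter of growth-inhibition zone measured in mm. Strain is the phoU transposon mutant transformed by electroporation with empty vector control.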

Escherichia coli [8] = assay: Antibacterial activity against Escherichia coli K12 PhoU wild type W3110 assessed as cell count in stationary phase at 100 ug/ml after 5 hrs; outline: as §2
Escherichia coli [9] = assay: Antibacterial activity against Escherichia coli K12 PhoU wild type W3110 assessed as cell count at 100 ug/ml
Escherichia coli [10] = assay: Antibacterial activity against Escherichia coli K12 PhoU wild type W3110 assessed as cell count in log phase at 100 ug/ml after 10 days
Outline: (§5)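 Log-phase or stationary-phase cultures were exposed to ampicillin (100 μg/ml) or norfloxacin (3 μg/ml) in MOPS minimal medium, pH 5.0, at 37°C without shaking, for 5 h to 10 days. Aliquots were saline-washed and plated on LB for CFU/ml.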

Escherichia coli [11] = assay: Antibacterial activity against Escherichia coli K12 containing deletion deltaphoB mutant assessed as cell count in log phase at 100 ug/ml after 5 hrs; outline: as §3
Escherichia coli [12] = assay: Antibacterial activity against Escherichia coli K12 containing deletion deltaphoB mutant assessed as cell count in stationary phase at 100 ug/ml after 5 hrs; outline: as §3
Escherichia coli [13] = assay: Antibacterial activity against Escherichia coli K12 containing deletion deltaphoR mutant assessed as cell count in stationary phase at 100 ug/ml after 5 hrs
Outline: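 Wild-type W3110-derived deletion mutants were made by the Datsenko–Wanner method. Log-phase or stationary-phase cultures were exposed to ampicillin 100 μg/ml in MOPS minimal medium at pH 5.0, at 37°C without shaking. Aliquots were taken at set times, washed in saline and plated on LB for viable CFU/ml.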

Escherichia coli [14] = assay: Antibacterial activity against Escherichia coli K12 containing PhoU mutant assessed as cell count in log phase at 3 ug/ml after 1 day; outline: as §5
Escherichia coli [15] = assay: Antibacterial activity against Escherichia coli K12 containing PhoU mutant assessed as cell count in stationary phase at 3 ug/ml after 1 day; outline: as §5
Escherichia coli [16] = assay: Antibacterial activity against Escherichia coli K12 PhoU wild type W3110 assessed as cell count in log phase at 3 ug/ml after 3 days; outline: as §5
Escherichia coli [17] = assay: Antibacterial activity against Escherichia coli K12 containing PhoU mutant assessed as cell count in stationary phase at 3 ug/ml after 3 days; outline: as §5
Escherichia coli [18] = assay: Antibacterial activity against Escherichia coli K12 PhoU wild type W3110 assessed as cell count in stationary phase at 3 ug/ml after 5 days; outline: as §5
Escherichia coli [19] = assay: Antibacterial activity against Escherichia coli K12 containing PhoU mutant assessed as cell count in log phase at 3 ug/ml after 5 days; outline: as §5
Escherichia coli [20] = assay: Antibacterial activity against Escherichia coli K12 PhoU wild type W3110 at 2 ug/ml after 48 hrs by disc diffusion method; outline: as §4
Escherichia coli [21] = assay: Antibacterial activity against Escherichia coli K12 containing deletion deltaphoU mutant assessed as cell count in stationary phase at 3 ug/ml after 5 days
Outline: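 Log-phase or stationary-phase cultures of the ΔphoU deletion mutant (Datsenko–Wanner construction) were exposed to norfloxacin 3 μg/ml in MOPS minimal medium, pH 5.0, at 37°C without shaking, for up to 10 days. Sampled aliquots were washed in saline and plated on LB agar for CFU/ml.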

Escherichia coli [22] = assay: Antibacterial activity against Escherichia coli K12 PhoU wild type W3110 assessed as cell count in log phase at 3 ug/ml after 1 week; outline: as §5
Escherichia coli [23] = assay: Antibacterial activity against Escherichia coli K12 containing PhoU mutant assessed as cell count in log phase at 3 ug/ml after 1 week; outline: as §5
Escherichia coli [24] = assay: Antibacterial activity against Escherichia coli K12 PhoU wild type W3110 at 0.5 ug/ml after 48 hrs by disc diffusion method; outline: as §4
Escherichia coli [25] = assay: Antibacterial activity against Escherichia coli K12 mutant JHU313 at 0.5 ug/ml after 48 hrs by disc diffusion method; outline: as §1
Escherichia coli [26] = assay: Antibacterial activity against Escherichia coli K12 PhoU wild type W3110 at 0.1 ug/ml after 48 hrs by disc diffusion method; outline: as §4
Escherichia coli [27] = assay: Antibacterial activity against Escherichia coli K12 mutant JHU313 at 0.1 ug/ml after 48 hrs by disc diffusion method; outline: as §1
Escherichia coli [28] = assay: Antibacterial activity against Escherichia coli K12 mutant JHU313 containing plasmid PhoU at 0.1 ug/ml after 48 hrs by disc diffusion method; outline: as §1
Escherichia coli [29] = assay: Antibacterial activity against Escherichia coli K12 PhoU wild type W3110 assessed as cell count in log phase at 3 ug/ml after 1 day; outline: as §5
Escherichia coli [30] = assay: Antibacterial activity against Escherichia coli K12 containing PhoU mutant assessed as cell count in stationary phase at 3 ug/ml after 10 days; outline: as §5

CC1(C)S[C@@H]2[C@H](NC(=O)[C@H](N)c3ccccc3)C(=O)N2[C@H]1C(=O)O [AMPICILLIN]
inhibition zone (IZ) (Escherichia coli [1]): 30 mm | CFU (Escherichia coli [2]): 0 mL⁻¹ | CFU (Escherichia coli [3]): 3 10^7/ml | CFU (Escherichia coli [4]): 1 10^3/ml | inhibition zone (IZ) (Escherichia coli [5]): 35 mm | inhibition zone (IZ) (Escherichia coli [6]): 28 mm | inhibition zone (IZ) (Escherichia coli [7]): 40 mm | CFU (Escherichia coli [8]): 5 10^9/ml | CFU (Escherichia coli [9]): 5 10^7/ml | CFU (Escherichia coli [10]): 0 mL⁻¹ | CFU (Escherichia coli [11]): 6 10^3/ml | CFU (Escherichia coli [12]): 4 10^9/ml | CFU (Escherichia coli [13]): 4 10^9/ml

CCn1cc(C(=O)O)c(=O)c2cc(F)c(N3CCNCC3)cc21 [NORFLOXACIN]
CFU (Escherichia coli [14]): 4 10^5/ml | CFU (Escherichia coli [15]): 4.5 10^7/ml | CFU (Escherichia coli [16]): 5 10^4/ml | CFU (Escherichia coli [17]): 2 10^5/ml | CFU (Escherichia coli [18]): 4 10^6/ml | CFU (Escherichia coli [19]): 0 mL⁻¹ | inhibition zone (IZ) (Escherichia coli [20]): 30 mm | CFU (Escherichia coli [21]): 0 mL⁻¹ | CFU (Escherichia coli [22]): 0 mL⁻¹ | CFU (Escherichia coli [23]): 0 mL⁻¹ | inhibition zone (IZ) (Escherichia coli [24]): 27 mm | inhibition zone (IZ) (Escherichia coli [25]): 30 mm | inhibition zone (IZ) (Escherichia coli [26]): 24 mm | inhibition zone (IZ) (Escherichia coli [27]): 28 mm | inhibition zone (IZ) (Escherichia coli [28]): 27 mm | CFU (Escherichia coli [29]): 4 10^6/ml | CFU (Escherichia coli [30]): 0 mL⁻¹
